Assay results reported in PMC5131535 (ACS chemical neuroscience, 2016).
pIC50: −log10 of the molar value.

Key:
Assay type in all cases: cell-based
Kir6.2/SUR1 = Kir6.2/SUR1 (Homo sapiens, UniProt Q14654); experiment: Tl+ flux selectivity assay, Kir6.2/SUR1; settings: for Kir Channel Selectivity (Fold) 6.2: Thallium flux, Kir7.1 over Kir6.2/SUR1
In short: (§1)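 Tetracycline-inducible stable T-REx-HEK-293 lines, induced overnight with 1 µg/ml tetracycline in DMEM/10% dialyzed FBS. Cells loaded 1 hr with 1.2 µM Thallos-AM in HBSS/20 mM HEPES pH 7.3 with 0.01% Pluronic F-127. Baseline fluorescence (ex 470, em 540 nm) read at 1 Hz before adding stimulus buffer with 1.8 mM Tl₂SO₄. Traces normalized to first point and vehicle-subtracted; slope taken 5–20 s post-Tl⁺; IC50 by nonlinear regression of CRCs.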

Kir2.3 = molecular target: T1, Kir2.3 (Homo sapiens, UniProt P48050); experiment: Tl+ flux selectivity assay, Kir2.3; settings: for Kir Channel Selectivity (Fold) 2.3: Thallium flux, Kir7.1 over Kir2.3
T1 sequence (P48050 1-445): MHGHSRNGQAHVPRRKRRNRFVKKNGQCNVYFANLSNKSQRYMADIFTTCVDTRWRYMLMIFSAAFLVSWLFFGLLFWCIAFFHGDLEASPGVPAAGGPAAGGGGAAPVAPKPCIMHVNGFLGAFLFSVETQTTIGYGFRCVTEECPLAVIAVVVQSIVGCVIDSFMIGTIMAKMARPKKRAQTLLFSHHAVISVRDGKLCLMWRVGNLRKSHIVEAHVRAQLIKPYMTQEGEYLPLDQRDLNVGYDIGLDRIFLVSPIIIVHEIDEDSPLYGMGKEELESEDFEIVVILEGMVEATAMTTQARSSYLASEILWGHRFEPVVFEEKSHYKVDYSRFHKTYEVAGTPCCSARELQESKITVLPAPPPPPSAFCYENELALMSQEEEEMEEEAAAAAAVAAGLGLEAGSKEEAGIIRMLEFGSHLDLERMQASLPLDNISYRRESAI

Kir3.1/3.2 = molecular target: T2, Kir3.1/3.2 (Homo sapiens, UniProt P48051+P48549); experiment: Tl+ flux selectivity assay, Kir3.1/3.2; settings: for Kir Channel Selectivity (Fold) 3.1/3.2: Thallium flux, Kir7.1 over Kir3.1/3.2
T2 sequence (P48549 1-501): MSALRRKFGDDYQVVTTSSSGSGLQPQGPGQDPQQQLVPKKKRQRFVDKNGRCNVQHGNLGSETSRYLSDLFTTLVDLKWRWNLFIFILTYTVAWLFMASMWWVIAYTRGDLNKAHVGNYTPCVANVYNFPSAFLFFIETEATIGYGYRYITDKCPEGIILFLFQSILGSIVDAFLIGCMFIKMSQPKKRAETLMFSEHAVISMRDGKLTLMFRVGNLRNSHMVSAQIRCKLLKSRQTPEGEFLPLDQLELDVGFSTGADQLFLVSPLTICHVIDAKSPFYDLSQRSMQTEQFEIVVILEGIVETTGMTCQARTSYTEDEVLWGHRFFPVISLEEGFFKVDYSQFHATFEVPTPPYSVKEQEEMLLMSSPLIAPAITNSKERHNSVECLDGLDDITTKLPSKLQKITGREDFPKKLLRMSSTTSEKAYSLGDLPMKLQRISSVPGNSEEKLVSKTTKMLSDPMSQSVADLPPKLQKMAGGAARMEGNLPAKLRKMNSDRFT
T2 sequence (P48051 1-423): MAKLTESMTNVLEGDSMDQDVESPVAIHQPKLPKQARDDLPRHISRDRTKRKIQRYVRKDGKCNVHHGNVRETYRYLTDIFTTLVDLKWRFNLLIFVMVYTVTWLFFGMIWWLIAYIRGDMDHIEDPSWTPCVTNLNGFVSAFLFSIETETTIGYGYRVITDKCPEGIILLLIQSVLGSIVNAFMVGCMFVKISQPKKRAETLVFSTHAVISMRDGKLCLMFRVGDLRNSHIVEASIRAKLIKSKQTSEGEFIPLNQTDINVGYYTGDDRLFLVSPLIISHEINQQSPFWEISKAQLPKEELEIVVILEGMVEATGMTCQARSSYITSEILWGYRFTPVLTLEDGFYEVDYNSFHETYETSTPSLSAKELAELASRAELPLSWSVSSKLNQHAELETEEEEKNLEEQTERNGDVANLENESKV

Kir4.1 = molecular target: T3, Kir4.1 (Homo sapiens, UniProt P78508); experiment: Tl+ flux selectivity assay, Kir4.1; settings: for Kir Channel Selectivity (Fold) 4.1: Thallium flux, Kir7.1 over Kir4.1
T3 sequence (P78508 1-379): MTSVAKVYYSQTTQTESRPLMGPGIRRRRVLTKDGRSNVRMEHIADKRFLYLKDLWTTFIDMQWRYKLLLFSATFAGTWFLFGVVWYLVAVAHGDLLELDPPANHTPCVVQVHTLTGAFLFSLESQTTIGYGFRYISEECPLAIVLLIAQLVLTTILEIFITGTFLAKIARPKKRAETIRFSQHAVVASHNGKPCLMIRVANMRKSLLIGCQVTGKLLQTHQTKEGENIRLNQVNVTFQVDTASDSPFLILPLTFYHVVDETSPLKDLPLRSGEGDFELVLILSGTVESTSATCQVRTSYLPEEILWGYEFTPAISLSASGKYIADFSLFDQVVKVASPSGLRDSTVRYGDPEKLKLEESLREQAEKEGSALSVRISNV
In short: as §1

Kir2.2 = molecular target: T4, Kir2.2 (Homo sapiens, UniProt Q14500); experiment: Tl+ flux selectivity assay, Kir2.2; settings: for Kir Channel Selectivity (Fold) 2.2: Thallium flux, Kir7.1 over Kir2.2
T4 sequence (Q14500 1-433): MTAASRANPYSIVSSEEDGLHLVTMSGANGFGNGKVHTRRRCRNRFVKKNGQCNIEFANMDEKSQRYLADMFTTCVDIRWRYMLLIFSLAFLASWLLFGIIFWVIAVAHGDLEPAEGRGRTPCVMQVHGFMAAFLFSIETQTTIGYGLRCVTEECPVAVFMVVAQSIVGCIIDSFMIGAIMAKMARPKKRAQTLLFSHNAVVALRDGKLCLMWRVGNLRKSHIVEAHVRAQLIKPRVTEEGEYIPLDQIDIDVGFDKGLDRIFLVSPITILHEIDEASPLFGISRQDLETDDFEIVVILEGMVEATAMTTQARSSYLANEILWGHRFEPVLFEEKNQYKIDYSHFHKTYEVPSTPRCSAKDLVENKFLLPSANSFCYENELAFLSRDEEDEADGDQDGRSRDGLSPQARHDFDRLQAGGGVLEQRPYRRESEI

Chain of Kir6.2/SUR1 (Q14654 whole entry): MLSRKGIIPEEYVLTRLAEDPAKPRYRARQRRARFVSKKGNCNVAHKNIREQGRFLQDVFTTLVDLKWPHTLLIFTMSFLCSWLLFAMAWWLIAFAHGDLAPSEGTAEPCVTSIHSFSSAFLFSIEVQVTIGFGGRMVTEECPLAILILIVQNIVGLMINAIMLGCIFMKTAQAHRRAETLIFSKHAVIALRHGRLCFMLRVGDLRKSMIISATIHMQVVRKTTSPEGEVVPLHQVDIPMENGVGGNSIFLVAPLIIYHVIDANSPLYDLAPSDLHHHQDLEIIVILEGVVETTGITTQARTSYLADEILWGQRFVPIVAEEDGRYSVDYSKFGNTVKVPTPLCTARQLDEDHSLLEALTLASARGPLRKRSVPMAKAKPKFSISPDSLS
Chain of Kir6.2/SUR1 (Q09428 whole entry partner): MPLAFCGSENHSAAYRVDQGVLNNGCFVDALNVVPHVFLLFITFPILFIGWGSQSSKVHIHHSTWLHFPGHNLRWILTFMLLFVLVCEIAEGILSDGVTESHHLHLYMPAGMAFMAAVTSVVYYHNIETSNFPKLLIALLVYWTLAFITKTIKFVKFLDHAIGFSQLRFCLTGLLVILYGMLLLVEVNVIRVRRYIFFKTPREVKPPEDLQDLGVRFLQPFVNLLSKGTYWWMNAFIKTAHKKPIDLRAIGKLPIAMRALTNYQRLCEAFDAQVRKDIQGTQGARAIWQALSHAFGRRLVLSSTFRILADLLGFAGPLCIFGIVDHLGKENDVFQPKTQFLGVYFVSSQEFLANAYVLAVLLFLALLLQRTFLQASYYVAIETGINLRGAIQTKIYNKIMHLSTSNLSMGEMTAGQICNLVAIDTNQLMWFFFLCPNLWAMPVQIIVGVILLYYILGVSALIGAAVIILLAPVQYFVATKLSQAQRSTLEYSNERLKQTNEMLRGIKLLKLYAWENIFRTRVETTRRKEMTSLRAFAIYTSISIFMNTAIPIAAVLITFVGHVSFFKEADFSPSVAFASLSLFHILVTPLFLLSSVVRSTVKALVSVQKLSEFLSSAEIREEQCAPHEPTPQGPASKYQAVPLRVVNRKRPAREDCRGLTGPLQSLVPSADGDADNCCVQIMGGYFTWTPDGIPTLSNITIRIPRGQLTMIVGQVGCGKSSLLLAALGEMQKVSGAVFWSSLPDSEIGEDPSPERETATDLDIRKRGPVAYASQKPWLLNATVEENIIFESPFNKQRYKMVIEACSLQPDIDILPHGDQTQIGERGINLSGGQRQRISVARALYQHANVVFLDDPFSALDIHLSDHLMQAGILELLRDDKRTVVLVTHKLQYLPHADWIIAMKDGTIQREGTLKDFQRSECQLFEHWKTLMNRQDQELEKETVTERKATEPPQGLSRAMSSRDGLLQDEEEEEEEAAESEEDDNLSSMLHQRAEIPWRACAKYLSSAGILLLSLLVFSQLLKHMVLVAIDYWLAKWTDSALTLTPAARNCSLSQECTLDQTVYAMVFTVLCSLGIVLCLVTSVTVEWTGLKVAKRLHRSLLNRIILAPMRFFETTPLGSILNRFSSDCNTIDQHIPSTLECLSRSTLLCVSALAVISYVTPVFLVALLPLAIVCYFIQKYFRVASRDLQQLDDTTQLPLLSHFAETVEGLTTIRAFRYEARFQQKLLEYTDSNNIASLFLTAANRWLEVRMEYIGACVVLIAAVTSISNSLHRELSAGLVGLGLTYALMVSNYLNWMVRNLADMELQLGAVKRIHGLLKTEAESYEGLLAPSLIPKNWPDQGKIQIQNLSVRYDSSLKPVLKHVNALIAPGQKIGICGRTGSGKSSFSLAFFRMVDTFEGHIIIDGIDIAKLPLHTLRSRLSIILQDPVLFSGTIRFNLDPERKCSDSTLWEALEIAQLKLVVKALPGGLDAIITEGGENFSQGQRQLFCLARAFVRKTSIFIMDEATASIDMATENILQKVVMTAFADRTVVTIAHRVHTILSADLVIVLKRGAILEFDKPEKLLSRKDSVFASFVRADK

SMILES: CC(C)OC(=O)NC1CCN(Cc2cc(Cl)c3cccnc3c2O)CC1 [Compound 19, iso-Propyl (1-((5-chloro-8-hydroxyquinolin-7-yl)methyl)piperidin-4-yl)carbamate]
- Kir Channel Selectivity (Fold) 6.2 (Kir6.2/SUR1; listed as 19 (ML418)): 1 Fold
- Kir Channel Selectivity (Fold) 6.2 (Kir6.2/SUR1; listed as ML418): equally potent
- Kir Channel Selectivity (Fold) 2.3 (Kir2.3): at least 23 Fold
- Kir Channel Selectivity (Fold) 2.3 (Kir2.3; listed as 19 (ML418)): >23 Fold
- Kir Channel Selectivity (Fold) 3.1/3.2 (Kir3.1/3.2): at least 23 Fold
- Kir Channel Selectivity (Fold) 3.1/3.2 (Kir3.1/3.2; listed as 19 (ML418)): >23 Fold
- Kir Channel Selectivity (Fold) 4.1 (Kir4.1): at least 23 Fold
- Kir Channel Selectivity (Fold) 4.1 (Kir4.1; listed as 19 (ML418)): >23 Fold
- Kir Channel Selectivity (Fold) 2.2 (Kir2.2): at least 23 Fold
- Kir Channel Selectivity (Fold) 2.2 (Kir2.2; listed as 19 (ML418)): >23 Fold

SMILES: Oc1c(CN2CCC(Cc3ccccc3)CC2)cc(Cl)c2cccnc12 [VU714]
- Kir Channel Selectivity (Fold) 6.2 (Kir6.2/SUR1): 5 Fold
- pIC50 (Kir6.2/SUR1; read-out: Kir6.2/SUR1 IC50 (Tl+ flux)): 4.52
- Kir Channel Selectivity (Fold) 2.3 (Kir2.3): >5 Fold
- pIC50 (Kir2.3; read-out: Kir2.3 IC50 (Tl+ flux)): < 4.52
- Kir Channel Selectivity (Fold) 3.1/3.2 (Kir3.1/3.2): >5 Fold
- pIC50 (Kir3.1/3.2; read-out: Kir3.1/3.2 IC50 (Tl+ flux)): < 4.52
- Kir Channel Selectivity (Fold) 4.1 (Kir4.1): 2 Fold
- pIC50 (Kir4.1; read-out: Kir4.1 IC50 (Tl+ flux)): 4.89
- Kir Channel Selectivity (Fold) 2.2 (Kir2.2): >5 Fold
- pIC50 (Kir2.2; read-out: Kir2.2 IC50 (Tl+ flux)): < 4.52
